Holding throughout (format): cell-based
The subject of data set [1] is Raji. In words: Inhibition of TPA-induced EBV-early antigen activation in human Raji cells assessed as EA activation at 1000 molar ratio after 48 hrs relative to TPA. To be noted: human gammaherpesvirus 4. The procedure, abridged:
(§1)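 Raji cells (EBV genome-carrying, virus nonproducer) were grown in RPMI-1640 with 10% FBS. Cells at 1 × 10⁶/mL were held 48 h at 37 °C with 4 mM n-butyric acid, TPA 20 ng (32 pmol)/mL, and test compound in DMSO, dosed as a mol ratio to TPA. EA-positive cells in smears were scored by indirect immunofluorescence, with ≥500 cells counted, in triplicate. Results are given relative to the butyrate+TPA control (100%).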

Data set [2] has as its system Raji. In words: Inhibition of TPA-induced EBV-early antigen activation in human Raji cells assessed as EA activation at 500 molar ratio after 48 hrs relative to TPA. To be noted: human gammaherpesvirus 4. The procedure, abridged:
as §1

Data set [3] deals with Raji. The experiment in a line: Inhibition of TPA-induced EBV-early antigen activation in human Raji cells assessed as EA activation at 100 molar ratio after 48 hrs relative to TPA. To be noted: human gammaherpesvirus 4. The procedure, abridged:
as §1

The subject of data set [4] is Raji. In words: Inhibition of TPA-induced EBV-early antigen activation in human Raji cells assessed as EA activation at 10 molar ratio after 48 hrs relative to TPA. To be noted: human gammaherpesvirus 4. The procedure, abridged: as §1
A short description of data set [5]: Cytotoxicity against human Raji cells assessed as cell viability at 1000 molar ratio. To be noted: read-out: Activity.
Data set [6] is described as follows: Cytotoxicity against human Raji cells assessed as cell viability at 500 molar ratio. To be noted: read-out: Activity.
The nature of data set [7]: Cytotoxicity against human Raji cells assessed as cell viability at 100 molar ratio. To be noted: read-out: Activity.
The nature of data set [8]: Cytotoxicity against human Raji cells assessed as cell viability at 10 molar ratio. To be noted: read-out: Activity.

Consider `CC(C)c1cc(=O)c2c(O)cc(O)c([C@@H]3O[C@H](CO)[C@@H](O)[C@H](O)[C@H]3O)c2o1`, for which the EBV-EA activation relative to control (%) in the data set on Raji [1] came to 9.1%; with Raji [2], 29.6%; in the data set on Raji [3], 72.5%; in the data set on Raji [4], 100%. The viability at 1000 molar ratio in data set [5] amounted to 70%. For the same molecule, the viability at 500 molar ratio in data set [6] was 80%. In data set [7], the viability at 100 molar ratio was determined as 80%. Moreover, the viability at 10 molar ratio in data set [8] amounted to 80%.

Consider `Cc1c(O)c(Cc2c(O)cc3oc(-c4ccc(O)c(O)c4)c(O[C@@H]4O[C@@H](C)[C@H](O)[C@@H](O)[C@H]4O)c(=O)c3c2O)c2oc(-c3ccc(O)c(O)c3)c(O[C@@H]3O[C@@H](C)[C@H](O)[C@@H](O)[C@H]3O)c(=O)c2c1O` [KUNZEAGIN A], for which the EBV-EA activation relative to control (%) in the data set with Raji [1] turned out to be 4.3%; in the data set with Raji [2] it was 32.5%; with Raji [3] it was 66.1%; in the data set on Raji [4] it was 90.5%. In addition, the viability at 1000 molar ratio in data set [5] came out at 70%. Moreover, the viability at 500 molar ratio in data set [6] worked out at 80%. In addition, in data set [7], the viability at 100 molar ratio was determined as 80%. The viability at 10 molar ratio in data set [8] stood at 80%.

For `O=C(O[C@@H]1Cc2c(O)cc(O)cc2O[C@@H]1c1cc(O)c(O)c(O)c1)c1cc(O)c(O)c(O)c1` [EPIGALOCATECHIN GALLATE], the EBV-EA activation relative to control (%) in the data set on Raji [1] came out at 6.4%; in the data set with Raji [2] it was 34.9%; in the data set with Raji [3], 68.1%; in the data set with Raji [4], 87.7%. Also, the viability at 1000 molar ratio in data set [5] amounted to 70%. For the same molecule, the viability at 500 molar ratio in data set [6] worked out at 80%. The viability at 100 molar ratio in data set [7] turned out to be 80%. In addition, the viability at 10 molar ratio in data set [8] worked out at 80%.

Consider `CC(C)c1cc(=O)c2c(O)c([C@@H]3O[C@H](CO)[C@@H](O)[C@H](O)[C@H]3OC(=O)c3cc(O)c(O)c(O)c3)c(O)cc2o1`, for which the EBV-EA activation relative to control (%) was 5.9% in the data set with Raji [1], 26.8% in the data set with Raji [2], 70.4% in the data set on Raji [3] and 94.8% in the data set with Raji [4]. In addition, the viability at 1000 molar ratio in data set [5] was 70%. For the same molecule, in data set [6], the viability at 500 molar ratio was determined as 80%. Also, the viability at 100 molar ratio in data set [7] was 80%. Further, the viability at 10 molar ratio in data set [8] was found to be 80%.

In the case of `CC(C)c1cc(=O)c2c(O)c([C@@H]3O[C@H](CO)[C@@H](O)[C@H](O)[C@H]3O)c(O)cc2o1`, the EBV-EA activation relative to control (%) with Raji [1] worked out at 4.6%; in the data set on Raji [2], 23.7%; in the data set with Raji [3], 65%; in the data set with Raji [4], 91%. The viability at 1000 molar ratio in data set [5] was determined as 70%. Further, the viability at 500 molar ratio in data set [6] amounted to 80%. In addition, the viability at 100 molar ratio in data set [7] turned out to be 80%. Besides, the viability at 10 molar ratio in data set [8] was 80%.

As to `CC(C)c1cc(=O)c2c(O)cc(O)c([C@@H]3O[C@H](CO)[C@@H](O)[C@H](O)[C@H]3OC(=O)c3cc(O)c(O)c(O)c3)c2o1`, the EBV-EA activation relative to control (%) in the data set on Raji [1] came out at 11.5%; in the data set on Raji [2] it was 31.6%; with Raji [3], 74.7%; in the data set with Raji [4] it was 100%. In addition, the viability at 1000 molar ratio in data set [5] came out at 70%. Also, in data set [6], the viability at 500 molar ratio stood at 80%. For the same molecule, the viability at 100 molar ratio in data set [7] was 80%. Besides, in data set [8], the viability at 10 molar ratio is 80%.
